Measurements as given in ChEMBL document CHEMBL1157654, “Synthesis and in vitro biological evaluation of carbon-11-labeled quinoline derivatives as new candidate PET radioligands for cannabinoid CB2 receptor imaging” (Bioorg Med Chem, 2010).

System: not listed separately
Assay: Selectivity ratio of Ki for CB1 receptor to Ki for CB2 receptor
How it was run: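 Ratio of CB1 Ki to CB2 Ki, both from [³H]CP55940 competition binding (pH 7.4 Tris–HCl/EDTA/MgCl₂/BSA buffer) with Ki fitted by non-linear regression of competition isotherms.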

For `CCCCCOc1c(OC)ccc2cc(C(=O)NCCc3ccc(OC)cc3)c(Cl)nc12`, which Ratio Ki is on record?
The Ratio Ki was greater than 7.51.

For `CCCCCOc1c(OC)ccc2cc(C(=O)NCCc3ccccc3)c(=O)[nH]c12`, which Ratio Ki is on record?
The Ratio Ki was 28.3.

Which Ratio Ki does the source give for `CCCCCOc1c(OC)ccc2cc(C(=O)NCCc3ccc(F)cc3)c(=O)[nH]c12` here?
Its Ratio Ki is greater than 1850.

Which Ratio Ki does the source give for `CCCCCOc1c(OC)ccc2cc(C(=O)NCCc3ccc(F)cc3)c(Cl)nc12` here?
The Ratio Ki was 121.

For `CCCCCOc1c(OC)ccc2cc(C(=O)NCCCc3ccccc3)c(Cl)nc12`, which Ratio Ki is on record?
The Ratio Ki was greater than 9.36.

With `CCCCCOc1c(OC)ccc2cc(C(=O)NCCc3ccccc3)c(Cl)nc12` as the compound, how does the Ratio Ki read?
Its Ratio Ki is greater than 20.1.

With `CCCCCOc1c(OC)ccc2cc(C(=O)NCCCc3ccccc3)c(=O)[nH]c12` as the compound, how does the Ratio Ki read?
Its Ratio Ki is 31.3.

Which Ratio Ki does the source give for `CCCCCOc1c(OC)ccc2cc(C(=O)NCCc3ccc(OC)cc3)c(=O)[nH]c12` here?
The Ratio Ki was 26.2.

For `CCCCCOc1c(OC)ccc2cc(C(=O)NCCc3ccc(Cl)cc3)c(Cl)nc12`, which Ratio Ki is on record?
Its Ratio Ki is greater than 9.92.

With `CCCCCOc1c(OC)ccc2cc(C(=O)NCCc3ccc(Cl)cc3)c(=O)[nH]c12` as the compound, how does the Ratio Ki read?
Its Ratio Ki is greater than 1070.

Target: T1, Cannabinoid receptor 2 (Homo sapiens, UniProt P34972)
Assay: Displacement of [3H]CP-55940 from CB2 receptor at 10 uM

T1 sequence (P34972 whole entry): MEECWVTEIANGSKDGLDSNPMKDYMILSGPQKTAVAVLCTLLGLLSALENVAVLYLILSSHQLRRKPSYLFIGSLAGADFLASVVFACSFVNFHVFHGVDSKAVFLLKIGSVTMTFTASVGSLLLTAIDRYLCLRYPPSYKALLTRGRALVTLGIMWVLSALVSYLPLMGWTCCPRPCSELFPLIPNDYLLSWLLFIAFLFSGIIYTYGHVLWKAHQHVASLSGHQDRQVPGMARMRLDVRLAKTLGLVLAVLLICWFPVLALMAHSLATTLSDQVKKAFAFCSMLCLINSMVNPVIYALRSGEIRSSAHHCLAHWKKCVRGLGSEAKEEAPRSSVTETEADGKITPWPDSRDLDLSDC

For `CCCCCOc1c(OC)ccc2cc(C(=O)NCCc3ccc(OC)cc3)c(Cl)nc12`, which Activity is on record?
The Activity was 65.9%.

With `CCCCCOc1c(OC)ccc2cc(C(=O)NCCc3ccccc3)c(=O)[nH]c12` as the compound, how does the Activity read?
Its Activity is 103%.

Which Activity does the source give for `CCCCCOc1c(OC)ccc2cc(C(=O)NCCc3ccc(F)cc3)c(=O)[nH]c12` here?
The Activity was 101%.

With `CCCCCOc1c(OC)ccc2cc(C(=O)NCCc3ccc(F)cc3)c(Cl)nc12` as the compound, how does the Activity read?
Its Activity is 104%.

For `CCCCCOc1c(OC)ccc2cc(C(=O)NCCCc3ccccc3)c(Cl)nc12`, which Activity is on record?
Its Activity is 59.2%.

For `CCCCCOc1c(OC)ccc2cc(C(=O)NCCc3ccccc3)c(Cl)nc12`, which Activity is on record?
Its Activity is 86.3%.

With `CCCCCOc1c(OC)ccc2cc(C(=O)NCCCc3ccccc3)c(=O)[nH]c12` as the compound, how does the Activity read?
The Activity was 104%.

For `CCCCCOc1c(OC)ccc2cc(C(=O)NCCc3ccc(OC)cc3)c(=O)[nH]c12`, which Activity is on record?
Its Activity is 102%.

For `CCCCCOc1c(OC)ccc2cc(C(=O)NCCc3ccc(Cl)cc3)c(Cl)nc12`, which Activity is on record?
The Activity was 74.1%.

Which Activity does the source give for `CCCCCOc1c(OC)ccc2cc(C(=O)NCCc3ccc(Cl)cc3)c(=O)[nH]c12` here?
Its Activity is 102%.

Target: T2, Cannabinoid receptor 1 (Homo sapiens, UniProt P21554)
Assay: Displacement of [3H]CP-55940 from CB1 receptor at 10 uM

T2 sequence (P21554 whole entry): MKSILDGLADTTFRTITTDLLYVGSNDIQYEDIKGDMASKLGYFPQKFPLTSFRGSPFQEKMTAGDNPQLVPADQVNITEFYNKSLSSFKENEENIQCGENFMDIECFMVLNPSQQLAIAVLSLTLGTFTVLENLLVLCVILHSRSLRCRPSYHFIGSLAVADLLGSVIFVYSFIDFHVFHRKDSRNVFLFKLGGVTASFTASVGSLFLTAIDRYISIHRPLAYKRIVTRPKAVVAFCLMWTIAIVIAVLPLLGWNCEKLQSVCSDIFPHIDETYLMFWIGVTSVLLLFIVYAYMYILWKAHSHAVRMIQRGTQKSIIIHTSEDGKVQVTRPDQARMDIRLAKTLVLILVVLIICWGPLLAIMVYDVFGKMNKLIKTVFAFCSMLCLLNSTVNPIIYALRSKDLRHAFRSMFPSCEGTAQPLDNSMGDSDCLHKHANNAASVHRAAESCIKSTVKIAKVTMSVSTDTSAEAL

With `CCCCCOc1c(OC)ccc2cc(C(=O)NCCc3ccc(OC)cc3)c(Cl)nc12` as the compound, how does the Activity read?
Its Activity is 71%.

With `CCCCCOc1c(OC)ccc2cc(C(=O)NCCc3ccccc3)c(=O)[nH]c12` as the compound, how does the Activity read?
Its Activity is 63.4%.

For `CCCCCOc1c(OC)ccc2cc(C(=O)NCCc3ccc(F)cc3)c(=O)[nH]c12`, which Activity is on record?
The Activity was 26.3%.

With `CCCCCOc1c(OC)ccc2cc(C(=O)NCCc3ccc(F)cc3)c(Cl)nc12` as the compound, how does the Activity read?
Its Activity is 64.8%.

With `CCCCCOc1c(OC)ccc2cc(C(=O)NCCCc3ccccc3)c(Cl)nc12` as the compound, how does the Activity read?
Its Activity is 66.3%.

For `CCCCCOc1c(OC)ccc2cc(C(=O)NCCc3ccccc3)c(Cl)nc12`, which Activity is on record?
Its Activity is 73.7%.

With `CCCCCOc1c(OC)ccc2cc(C(=O)NCCCc3ccccc3)c(=O)[nH]c12` as the compound, how does the Activity read?
The Activity was 51.4%.

For `CCCCCOc1c(OC)ccc2cc(C(=O)NCCc3ccc(OC)cc3)c(=O)[nH]c12`, which Activity is on record?
The Activity was 68.7%.

With `CCCCCOc1c(OC)ccc2cc(C(=O)NCCc3ccc(Cl)cc3)c(Cl)nc12` as the compound, how does the Activity read?
The Activity was 34.4%.

For `CCCCCOc1c(OC)ccc2cc(C(=O)NCCc3ccc(Cl)cc3)c(=O)[nH]c12`, which Activity is on record?
Its Activity is -9%.

Target: T1, Cannabinoid receptor 2
Assay: Displacement of [3H]CP-55940 from CB2 receptor
How it was run: (§1)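 Radioligand competition binding at CB1 or CB2 with [³H]CP55940; CP55940 reference. Ki (nM) obtained from non-linear regression of competition binding isotherms (secondary assay).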

With `CCCCCOc1c(OC)ccc2cc(C(=O)NCCc3ccc(OC)cc3)c(Cl)nc12` as the compound, how does the Ki read?
The Ki was 1330 nM.

With `CCCCCOc1c(OC)ccc2cc(C(=O)NCCc3ccccc3)c(=O)[nH]c12` as the compound, how does the Ki read?
The Ki was 6.92 nM.

For `CCCCCOc1c(OC)ccc2cc(C(=O)NCCc3ccc(F)cc3)c(=O)[nH]c12`, which Ki is on record?
The Ki was 5.4 nM.

For `CCCCCOc1c(OC)ccc2cc(C(=O)NCCc3ccc(F)cc3)c(Cl)nc12`, which Ki is on record?
The Ki was 23.8 nM.

For `CCCCCOc1c(OC)ccc2cc(C(=O)NCCCc3ccccc3)c(Cl)nc12`, which Ki is on record?
Its Ki is 1070 nM.

With `CCCCCOc1c(OC)ccc2cc(C(=O)NCCc3ccccc3)c(Cl)nc12` as the compound, how does the Ki read?
The Ki was 497 nM.

Which Ki does the source give for `CCCCCOc1c(OC)ccc2cc(C(=O)NCCCc3ccccc3)c(=O)[nH]c12` here?
Its Ki is 10.3 nM.

For `CCCCCOc1c(OC)ccc2cc(C(=O)NCCc3ccc(OC)cc3)c(=O)[nH]c12`, which Ki is on record?
Its Ki is 27.9 nM.

For `CCCCCOc1c(OC)ccc2cc(C(=O)NCCc3ccc(Cl)cc3)c(Cl)nc12`, which Ki is on record?
The Ki was 1010 nM.

Which Ki does the source give for `CCCCCOc1c(OC)ccc2cc(C(=O)NCCc3ccc(Cl)cc3)c(=O)[nH]c12` here?
The Ki was 9.37 nM.

Target: T2, Cannabinoid receptor 1
Assay: Displacement of [3H]CP-55940 from CB1 receptor
How it was run: as §1

Which Ki does the source give for `CCCCCOc1c(OC)ccc2cc(C(=O)NCCc3ccc(OC)cc3)c(Cl)nc12` here?
The Ki was greater than 10000 nM.

For `CCCCCOc1c(OC)ccc2cc(C(=O)NCCc3ccccc3)c(=O)[nH]c12`, which Ki is on record?
Its Ki is 196 nM.

With `CCCCCOc1c(OC)ccc2cc(C(=O)NCCc3ccc(F)cc3)c(=O)[nH]c12` as the compound, how does the Ki read?
Its Ki is greater than 10000 nM.

For `CCCCCOc1c(OC)ccc2cc(C(=O)NCCc3ccc(F)cc3)c(Cl)nc12`, which Ki is on record?
The Ki was 2880 nM.

With `CCCCCOc1c(OC)ccc2cc(C(=O)NCCCc3ccccc3)c(Cl)nc12` as the compound, how does the Ki read?
The Ki was greater than 10000 nM.

Which Ki does the source give for `CCCCCOc1c(OC)ccc2cc(C(=O)NCCc3ccccc3)c(Cl)nc12` here?
Its Ki is greater than 10000 nM.

For `CCCCCOc1c(OC)ccc2cc(C(=O)NCCCc3ccccc3)c(=O)[nH]c12`, which Ki is on record?
The Ki was 323 nM.

With `CCCCCOc1c(OC)ccc2cc(C(=O)NCCc3ccc(OC)cc3)c(=O)[nH]c12` as the compound, how does the Ki read?
The Ki was 733 nM.

With `CCCCCOc1c(OC)ccc2cc(C(=O)NCCc3ccc(Cl)cc3)c(Cl)nc12` as the compound, how does the Ki read?
The Ki was greater than 10000 nM.

For `CCCCCOc1c(OC)ccc2cc(C(=O)NCCc3ccc(Cl)cc3)c(=O)[nH]c12`, which Ki is on record?
Its Ki is greater than 10000 nM.
